ChEMBL document CHEMBL3351938, “C5-Alkyl-2-methylurea-Substituted Pyridines as a New Class of Glucokinase Activators” (ACS Med Chem Lett, 2014)

Tests used:
[1] = substrate: CCn1nccc1Oc1cc(C[C@H]2C[C@H](O)C2)cnc1NC(=O)NC; test: (§1) Activity of human recombinant Glucokinase measured over 5 mins by spectrophotometry
Outline: (§2)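 S_0.5 (K_m for glucose) measured with recombinant human GK; duplicate determinations (n = 2).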

[2] = substrate: CCn1nccc1Oc1cc(CCCC(C)(C)O)cnc1NC(=O)NC; test: as §1; outline: as §2
[3] = substrate: CCc1ncccc1Oc1cc(CC2CCCCC2)cnc1NC(=O)NC; test: as §1; outline: as §2
[4] = substrate: CCn1nccc1Oc1cc(C[C@H]2CC[C@H](O)CC2)cnc1NC(=O)NC; test: as §1; outline: as §2
[5] = substrate: CCc1ncccc1Oc1cc(CC(C)C)cnc1NC(=O)NC; test: as §1; outline: as §2
[6] = substrate: CCn1nccc1Oc1cc(C[C@H]2C[C@@](C)(O)C2)cnc1NC(=O)NC; test: as §1; outline: as §2
[7] = substrate: CCn1nc(COC)cc1Oc1cc(CC2CCOCC2)cnc1NC(=O)NC; test: as §1; outline: as §2
[8] = substrate: CCn1nccc1Oc1cc(CC2CCOCC2)cnc1NC(=O)NC; test: as §1; outline: as §2
[9] = substrate: CNC(=O)Nc1ncc(CC2CCOCC2)cc1Oc1ccnn1C(C)C; test: as §1; outline: as §2
[10] = substrate: CCn1nccc1Oc1cc(CN2CCOCC2)cnc1NC(=O)NC; test: as §1; outline: as §2
[11] = substrate: CCc1ncccc1Oc1cc(CCCCO)cnc1NC(=O)NC; test: as §1; outline: as §2
[12] = substrate: CCn1nccc1Oc1cc(C[C@H]2C[C@@H](O)C2)cnc1NC(=O)NC; test: as §1; outline: as §2
[13] = substrate: CCn1nccc1Oc1cc(C[C@@H]2CCO[C@@H](COC)C2)cnc1NC(=O)NC; test: as §1; outline: as §2
[14] = substrate: CCn1nccc1Oc1cc(CCCCOC)cnc1NC(=O)NC; test: as §1; outline: as §2
[15] = substrate: CCc1ncccc1Oc1cc(CCCOC)cnc1NC(=O)NC; test: as §1; outline: as §2
[16] = substrate: CCc1ncccc1Oc1cc(CC2CCOCC2)cnc1NC(=O)NC; test: as §1; outline: as §2
[17] = substrate: CCOCCc1cnc(NC(=O)NC)c(Oc2cccnc2CC)c1; test: as §1; outline: as §2
[18] = substrate: CCc1ncccc1Oc1cc(CCCCOC)cnc1NC(=O)NC; test: as §1; outline: as §2
[19] = substrate: CCn1nccc1Oc1cc(C[C@H]2CC[C@@H](O)CC2)cnc1NC(=O)NC; test: as §1; outline: as §2
[20] = substrate: CCn1nccc1Oc1cc(C[C@H]2CC[C@@](C)(O)CC2)cnc1NC(=O)NC; test: as §1; outline: as §2
[21] = substrate: CCn1nccc1Oc1cc(C[C@H]2CC[C@](C)(O)CC2)cnc1NC(=O)NC; test: as §1; outline: as §2
[22] = substrate: CCn1nccc1Oc1cc(C[C@H]2CCO[C@H](COC)C2)cnc1NC(=O)NC; test: as §1; outline: as §2
[23] = substrate: CCn1nccc1Oc1cc(C(O)C2CCOCC2)cnc1NC(=O)NC; test: as §1; outline: as §2

B1: Hexokinase-4 (Homo sapiens), P35557 (protein)
chain: MLDDRARMEAAKKEKVEQILAEFQLQEEDLKKVMRRMQKEMDRGLRLETHEEASVKMLPTYVRSTPEGSEVGDFLSLDLGGTNFRVMLVKVGEGEEGQWSVKTKHQMYSIPEDAMTGTAEMLFDYISECISDFLDKHQMKHKKLPLGFTFSFPVRHEDIDKGILLNWTKGFKASGAEGNNVVGLLRDAIKRRGDFEMDVVAMVNDTVATMISCYYEDHQCEVGMIVGTGCNACYMEEMQNVELVEGDEGRMCVNTEWGAFGDSGELDEFLLEYDRLVDESSANPGQQLYEKLIGGKYMGELVRLVLLRLVDENLLFHGEASEQLRTRGAFETRFVSQVESDTGDRKQIYNILSTLGLRPSTTDCDIVRRACESVSTRAAHMCSAGLAGVINRMRESRSEDVMRITVGVDGSVYKLHPSFKERFHASVRRLTPSCEITFIESEEGSGRGAALVSAVACKKACMLGQ
Work on B1 yielded a Km [1] of 630 µM, a Km [2] of 840 µM and a Km [3] of 760 µM. The Km [4] was 710 µM, the Km [5] was 660 µM and the Km [6] was 820 µM. The Km [7] was 850 µM, the Km [8] was 840 µM and the Km [9] was 950 µM. The Km [10] was 860 µM, the Km [11] was 850 µM and the Km [12] was 720 µM. For the same protein, the Km [13] was 880 µM, the Km [14] was 860 µM and the Km [15] was 870 µM. The Km [16] was 850 µM, the Km [17] was 880 µM and the Km [18] was 820 µM. It also gave a Km [19] of 760 µM, a Km [20] of 560 µM and a Km [21] of 690 µM. For the same protein, the Km [22] was 940 µM and the Km [23] was 1200 µM.
